Source: PubChem BioAssay (SRMLSC)
HUVEC inhibit – inhibitors of HUVEC proliferation, primary screen, cell-based, 384-well. viability, % at 10 µM (by protocol). 1.1% of 86,000 active. AID 648, 2007. CellTiter-Glo luminescence, 72 h; stronger effect = lower value;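 active = viability at or below 30%; inactive = viability above 30%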;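 also: 100% = median luminescence of DMSO-only cell control wells on each plate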
PTEN del growth – growth suppression of PTEN-null HCT116, primary screen, cell-based, CellTiter-Glo; HCT116 PTEN-null viability, 60 h; stronger effect = lower value; viability, % at 10 µM; 1.2% of 140,000 active;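 active = viability at or below a set limit, 4 SD under the median of all tested compounds, cut at about 3.7% in these data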;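 also: PTEN knockout HCT116 line with beta catenin targeted HCT116 as companion control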
H69AR inhibit – proliferation blockers of H69AR lung cancer cells, primary screen, cell-based, human, 86K library; H69AR lung tumor viability, ATP luminescence, 72 h; stronger effect = lower value; 6% of 85,000 active; viability, % at 10 µM; AID 598, 2007;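 active = viability at or below 40%; inactive = viability above 40%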;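 also: multidrug resistant small cell line overexpressing MRP-1 efflux transporter; 100% = mean luminescence of untreated control wells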
bCat KO growth – primary screen for growth suppressors in beta-catenin knockout HCT116 cells (colon tumor, human); AID 818, 2007; 1.5% of 140,000 active; HCT116 beta-catenin knockout viability, CellTiter-Glo, 60 h; stronger effect = lower value; viability, % at 10 µM;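 active = viability at or under a set limit, the compound median less 4 SD, cut at about 6% in these data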;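 also: 0% = Hyamine 1622 control at 20 µM and 100% = untreated cell control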
Lung fibro prol – antiproliferative effect on LL 47 fibroblasts – human, LL 47 cells, CellTiter-Glo luminescence, primary screen | AID 719, 2007 | 1.1% of 85,000 active | viability, % at 10 µM | LL 47 human lung fibroblast viability, ATP luminescence; stronger effect = lower value;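 active = viability at or below 50% in the single dose screen; inactive = viability above 50%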;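 also: compound exposure lasted 72 h before the ATP readout; 100% = median luminescence of untreated cell-only wells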
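Benchmarks: Cell-only wells, no compound | Test system: LL 47 human lung fibroblasts, passage 12 or lower | Input: 1,150 cells/well | Measured by: CellTiter-Glo luminescence measuring cellular ATP | Medium: IMEM, 15% FBS supplement | Schedule: Overnight attachment after seeding, then 72 h compound exposure at 37 °C | Doses: Compound addition at 0.1% DMSO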
* = called active by the depositor; nt = no result shown. The sample as a whole holds a higher share of hits than the screen did.

SMILES	HUVEC inhibit	PTEN del growth	H69AR inhibit	bCat KO growth	Lung fibro prol
Cc1ccc(C)c(N2CCN(c3nnnn3-c3ccccc3)CC2)c1	89.1	37.0	19.9*	46.6	84.5
CCCCCCn1c(C)nc2c(c1=O)c1nc3ccccc3nc1n2/N=C/c1ccco1	17.8*	71.1	3.8*	73.8	98.6
CC(C)CCC(CC(C)O)c1n[nH]c(=S)n1-c1ccccc1 (stereo not drawn)	nt	103.1	nt	91.1	nt
O=S(=O)(CCN1CCN(C(c2ccccc2)c2ccccc2)CC1)C(F)(F)F	79.0	25.2	4.4*	8.8	73.0
CC1=CC(C)(C)N(S(=O)(=O)c2ccc(F)cc2)c2ccccc21	61.5	20.5	19.3*	18.2	51.0
CN(C(=O)c1ccc(C(=O)N(C)C2CCCCC2)cc1)C1CCCCC1	94.7	nt	90.2	nt	88.6
NC(=O)SCC(=O)Nc1ccc(Cl)cc1	nt	97.4	nt	94.6	nt
Cn1c(CCN2CCN(c3ccccc3)CC2)nc2cc(NC(=O)c3ccco3)ccc21	88.0	64.7	21.2*	78.4	96.5
CCn1cc(C(=O)N[C@H](C)c2ccccc2)c(=O)c2cc(F)c(N3CCN(C)CC3)cc21	47.1	62.0	9.7*	43.9	77.6
Cc1ccc(NC(=O)c2ccc(NCCN)c([N+](=O)[O-])c2)cc1Cl	nt	3.9	nt	3.4*	nt
COC(=O)c1sc2ccccc2c1NC(=O)c1ccc(S(=O)(=O)N2CC(C)CC(C)C2)cc1 (stereo not drawn)	nt	82.1	nt	74.6	nt
O=C(COC(=O)c1c2c(nc3ccccc13)CCCC2)Nc1ccc2c(c1)OCO2	68.1	23.5	36.4*	36.9	102.5
COc1ccc(/C=C2\CN(Cc3ccccc3)C/C(=C\c3ccc(OC)cc3OC)C2=O)c(OC)c1	nt	2.7*	nt	4.8*	nt
CCn1c2ccccc2c2nnc(SCC(=O)NC(C(=O)OC)C(C)C)nc21 (stereo not drawn)	102.7	nt	64.0	nt	99.3
O=C(OCC(=O)C12CC3CC(CC(C3)C1)C2)c1cccnc1Cl	nt	96.7	nt	81.6	nt
C=CCSc1nc2ccccc2n1C(=O)/C=C/c1cc(OC)c(OC)c(OC)c1	nt	2.4*	nt	3.1*	nt
Cc1ccc(C(=O)O/N=C(\N)c2cccnc2)cc1[N+](=O)[O-]	nt	98.6	nt	99.6	nt
CCc1cc2c(=O)c(-c3ccc4c(c3)OCCO4)coc2cc1OC(=O)c1ccco1	72.2	74.5	15.1*	83.9	91.1
CC(C)n1cc(/C=C2/SC(=O)N(CC(=O)Nc3ccc4c(c3)OCO4)C2=O)c2ccccc21	nt	54.2	nt	34.7	nt
CCCc1nnc(NC(=O)Cn2cnc3ccccc3c2=O)s1	nt	96.7	nt	95.5	nt
CCOc1ccc(-n2c(N)c(C(=O)NCc3ccco3)c3nc4ccccc4nc32)cc1	86.2	8.9	11.4*	11.8	103.6
Cc1ccccc1-n1cnc2cc(NCc3cccs3)ccc21	77.3	49.9	20.1*	45.8	68.9
CN1C(=O)CC(N2CCN(c3ccccc3)CC2)C1=O (stereo not drawn)	96.7	nt	89.2	nt	97.0
Cc1ccc(-c2nn(-c3ccccc3)cc2C=C2C(=O)CC(C)(C)CC2=O)cc1	nt	13.1	nt	19.5	nt
COc1ccc(C2=CC(c3ccc(C)cc3)n3nnnc3N2)cc1 (stereo not drawn)	101.3	90.0	101.8	83.0	100.8
SMILES	HUVEC inhibit	PTEN del growth	H69AR inhibit	bCat KO growth	Lung fibro prol
CN(C)c1ccc(/C=C/C(O)=C2/C(=O)N(C)C3(C)CC2c2ccccc2O3)cc1 (stereo not drawn)	91.4	52.1	21.4*	56.5	96.3
CCOC(=O)Cc1csc(NC(=O)c2c(O)c3ccccc3n(CC(C)C)c2=O)n1	86.1	15.8	16.9*	18.8	103.7
COc1ccc(CNC(=O)C(C#N)c2nc3ccccc3nc2N2CCN(C)CC2)cc1 (stereo not drawn)	4.2*	45.0	34.1*	35.7	92.7
C(=N\Nc1nc(-c2ccccc2)cs1)/c1cccnc1	nt	81.4	nt	74.9	nt
Cc1nn(Cc2cccc(C(=O)N3CCCC(C)C3)c2)c(C)c1[N+](=O)[O-] (stereo not drawn)	nt	79.3	nt	78.7	nt
COc1ccc2[nH]c(=O)c(CN(Cc3nnnn3Cc3ccco3)C3CCCCC3)cc2c1	68.8	67.2	38.2*	75.5	96.8
COc1cc2c(cc1OC)CN(C(=S)Nc1ccc(C)cc1C)CC2	nt	91.9	nt	95.3	nt
CCN(Cc1ccccc1)S(=O)(=O)c1ccc(S(=O)(=O)N(Cc2ccccn2)Cc2ccco2)cc1	70.5	65.7	22.1*	72.7	102.4
Cc1ccc(C(O)(C(=O)NN(C(=O)c2ccccc2)c2ccccc2)c2ccc(C)cc2)cc1	nt	53.3	nt	68.7	nt
Cc1cc(NC(=O)c2cc3nc4c(c(C(F)(F)F)n3n2)CCc2ccccc2-4)no1	102.0	nt	29.0*	nt	103.1
Cc1noc(/C=C/c2ccco2)c1S(=O)(=O)N1CCC(C(=O)N(C)Cc2ccccc2)CC1	93.9	68.1	71.4	73.6	98.3
COc1cccc(NCc2cc3c(C(C)(C)C)nn(-c4ccccc4)c3[nH]c2=O)c1	101.7	98.2	65.8	109.2	88.8
COCCCNC(CC(=O)Nc1ccccc1C(=O)OC)C(=O)O (stereo not drawn)	105.3	nt	93.9	nt	98.0
CNc1nnc(-c2cc3cc(Cl)ccc3oc2=O)s1	99.3	82.1	95.0	87.6	102.7
CCN(CC)S(=O)(=O)c1ccc(C(=O)OCn2nnc3ccccc3c2=O)cc1	95.6	100.2	86.4	90.9	99.5
COC(=O)Nc1nc2c(s1)CCCC2	88.7	1.0*	97.5	1.1*	96.0
Cc1cc(C)cc(N(CC(=O)N2CCn3c2nc2ccccc23)S(=O)(=O)c2c(C)noc2C)c1	87.3	85.9	91.7	79.8	96.9
O=C(/C=C/c1ccc([N+](=O)[O-])cc1)NCc1cccnc1	nt	81.5	nt	96.8	nt
O=C(COc1ccc(Cl)cc1Cl)Nc1ccccn1	44.9	57.8	53.5	71.9	48.4*
COc1ccc(NC(=O)NCCN2CCN(c3cccc(Cl)c3)CC2)cc1	93.3	99.5	86.9	82.9	103.9
CC(C)n1cc(/C=C2/NC(=O)N(c3cccc(Cl)c3)C2=O)c2ccccc21	56.8	26.7	18.2*	28.8	80.3
COc1ccc(-n2cnnc2SCc2csc(-c3ccccc3)n2)cc1	102.3	94.1	86.0	97.4	92.0
COc1ccc(C(N)=O)cc1N	nt	103.7	nt	94.5	nt
COc1ccc2c(c1)C1CC(C)(NC(=O)C1C(=O)c1ccccc1)O2 (stereo not drawn)	106.9	92.5	91.6	99.9	102.2
O=C(Nc1ccc2nc(-c3cccs3)[nH]c2c1)c1ccco1	113.2	95.9	71.1	85.8	101.8
Cc1ccc(S(=O)(=O)Cc2ccc(C(=O)N3CCN(c4ccc(F)cc4)CC3)o2)cc1	63.6	25.7	19.8*	34.7	77.9
COc1ccc(OCC(O)Cn2c(=N)n(CCN3CCCCC3)c3ccccc32)cc1 (stereo not drawn)	40.3	25.7	94.6	25.6	63.4
CCCCn1c(SC(C)C(=O)c2ccc(OC)cc2)nc2cc(S(N)(=O)=O)ccc21 (stereo not drawn)	102.5	58.1	32.9*	74.7	97.8
